Experimental data taken from ChEMBL document CHEMBL3585335, “Isolation and Synthetic Diversification of Jadomycin 4-Amino-l-phenylalanine” (J Nat Prod, 2015).
Calls of active or inactive are those of the source.

Tests used:
T47D = test: Cytotoxicity against human T47D cells assessed as cell growth at 1 x 10^-5 M; type: functional, cell-based
Outline: (§1)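 Tested by the NCI Developmental Therapeutics Program in its one-dose screen across the 60 human tumour cell line panel.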

OVCAR-5 = test: Cytotoxicity against human OVCAR5 cells assessed as cell growth at 1 x 10^-5 M; type: functional, cell-based
Outline: (§2)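 Run by the NCI Developmental Therapeutics Program (DTP) as its one-dose screen across the 60 human tumour cell line panel.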

SF-268 = test: Cytotoxicity against human SF268 cells assessed as cell growth at 1 x 10^-5 M; type: functional, cell-based; outline: as §2
Hs-578T = test: Cytotoxicity against human Hs578T cells assessed as cell growth at 1 x 10^-5 M; type: functional, cell-based; outline: as §2
NCI-H522 = test: Cytotoxicity against human NCI-H522 cells assessed as cell growth at 1 x 10^-5 M; type: functional, cell-based; outline: as §2
U-251 = test: Cytotoxicity against human U251 cells assessed as cell growth at 1 x 10^-5 M; type: functional, cell-based; outline: as §1
MDA-MB-435 = test: Cytotoxicity against human MDA-MB-435 cells assessed as cell growth at 1 x 10^-5 M; type: functional, cell-based; outline: as §2
CCRF-CEM = test: Cytotoxicity against human CCRF-CEM cells assessed as cell growth at 1 x 10^-5 M; type: functional, cell-based; outline: as §2
Malme-3M = test: Cytotoxicity against human MALME-3M cells assessed as cell growth at 1 x 10^-5 M; type: functional, cell-based; outline: as §2
NCI/ADR-RES = test: Cytotoxicity against human NCI-ADR-RES cells assessed as cell growth at 1 x 10^-5 M; type: functional, cell-based; outline: as §2
SF-539 = test: Cytotoxicity against human SF539 cells assessed as cell growth at 1 x 10^-5 M; type: functional, cell-based; outline: as §2
K562 = test: Cytotoxicity against human K562 cells assessed as cell growth at 1 x 10^-5 M; type: functional, cell-based; outline: as §2
SF-295 = test: Cytotoxicity against human SF295 cells assessed as cell growth at 1 x 10^-5 M; type: functional, cell-based; outline: as §2
CAKI-1 = test: Cytotoxicity against human Caki1 cells assessed as cell growth at 1 x 10^-5 M; type: functional, cell-based; outline: as §2
BT-549 = test: Cytotoxicity against human BT549 cells assessed as cell growth at 1 x 10^-5 M; type: functional, cell-based; outline: as §2
HCC 2998 = test: Cytotoxicity against human HCC2998 cells assessed as cell growth at 1 x 10^-5 M; type: functional, cell-based; outline: as §2
OVCAR-8 = test: Cytotoxicity against human OVCAR8 cells assessed as cell growth at 1 x 10^-5 M; type: functional, cell-based; outline: as §2
Escherichia coli [1] = test: Effect on Copper-mediated Escherichia coli pUC19 DNA cleavage at 100 uM by gel-electrophoresis analysis
NCI-H23 = test: Cytotoxicity against human NCI-H23 cells assessed as cell growth at 1 x 10^-5 M; type: functional, cell-based; outline: as §2
A549 = test: Cytotoxicity against human A549 cells assessed as cell growth at 1 x 10^-5 M; type: functional, cell-based; outline: as §2
786-0 = test: Cytotoxicity against human 786-0 cells assessed as cell growth at 1 x 10^-5 M; type: functional, cell-based; outline: as §2
NCI-H226 = test: Cytotoxicity against human NCI-H226 cells assessed as cell growth at 1 x 10^-5 M; type: functional, cell-based; outline: as §2
SR = test: Cytotoxicity against human SR cells assessed as cell growth at 1 x 10^-5 M; type: functional, cell-based; outline: as §2
PC-3 = test: Cytotoxicity against human PC3 cells assessed as cell growth at 1 x 10^-5 M; type: functional, cell-based; outline: as §2
UO-31 = test: Cytotoxicity against human UO31 cells assessed as cell growth at 1 x 10^-5 M; type: functional, cell-based; outline: as §1
SK-MEL-2 = test: Cytotoxicity against human SK-MEL-2 cells assessed as cell growth at 1 x 10^-5 M; type: functional, cell-based; outline: as §2
SK-OV-3 = test: Cytotoxicity against human SKOV3 cells assessed as cell growth at 1 x 10^-5 M; type: functional, cell-based; outline: as §2
A498 = test: Cytotoxicity against human A498 cells assessed as cell growth at 1 x 10^-5 M; type: functional, cell-based; outline: as §2
HOP-62 = test: Cytotoxicity against human HOP62 cells assessed as cell growth at 1 x 10^-5 M; type: functional, cell-based; outline: as §2
COLO 205 = test: Cytotoxicity against human COLO205 cells assessed as cell growth at 1 x 10^-5 M; type: functional, cell-based; outline: as §2
SW-620 = test: Cytotoxicity against human SW620 cells assessed as cell growth at 1 x 10^-5 M; type: functional, cell-based; outline: as §1
OVCAR-4 = test: Cytotoxicity against human OVCAR4 cells assessed as cell growth at 1 x 10^-5 M; type: functional, cell-based; outline: as §2
M14 = test: Cytotoxicity against human M14 cells assessed as cell growth at 1 x 10^-5 M; type: functional, cell-based; outline: as §2
ACHN = test: Cytotoxicity against human ACHN cells assessed as cell growth at 1 x 10^-5 M; type: functional, cell-based; outline: as §2
UACC-62 = test: Cytotoxicity against human UACC62 cells assessed as cell growth at 1 x 10^-5 M; type: functional, cell-based; outline: as §1
SK-MEL-28 = test: Cytotoxicity against human SK-MEL-28 cells assessed as cell growth at 1 x 10^-5 M; type: functional, cell-based; outline: as §2
HT-29 = test: Cytotoxicity against human HT-29 cells assessed as cell growth at 1 x 10^-5 M; type: functional, cell-based; outline: as §2
NCI-H460 = test: Cytotoxicity against human NCI-H460 cells assessed as cell growth at 1 x 10^-5 M; type: functional, cell-based; outline: as §2
SNB-75 = test: Cytotoxicity against human SNB75 cells assessed as cell growth at 1 x 10^-5 M; type: functional, cell-based; outline: as §2
Escherichia coli [2] = test: Effect on Copper-mediated Escherichia coli pBR322 DNA cleavage at 100 uM by gel-electrophoresis analysis
HCT-15 = test: Cytotoxicity against human HCT15 cells assessed as cell growth at 1 x 10^-5 M; type: functional, cell-based; outline: as §2
MOLT-4 = test: Cytotoxicity against human MOLT4 cells assessed as cell growth at 1 x 10^-5 M; type: functional, cell-based; outline: as §2
HCT-116 = test: Cytotoxicity against human HCT116 cells assessed as cell growth at 1 x 10^-5 M; type: functional, cell-based; outline: as §2
HOP-92 = test: Cytotoxicity against human HOP92 cells assessed as cell growth at 1 x 10^-5 M; type: functional, cell-based; outline: as §2
MCF7 = test: Cytotoxicity against human MCF7 cells assessed as cell growth at 1 x 10^-5 M; type: functional, cell-based; outline: as §2
SK-MEL-5 = test: Cytotoxicity against human SK-MEL-5 cells assessed as cell growth at 1 x 10^-5 M; type: functional, cell-based; outline: as §2
HL-60(TB) = test: Cytotoxicity against human HL-60(TB) cells assessed as cell growth at 1 x 10^-5 M; type: functional, cell-based
Outline: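 Run by the NCI Developmental Therapeutics Program (DTP) within its 60 human tumour cell line one-dose screen.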

LOX IMVI = test: Cytotoxicity against human LOXIMVI cells assessed as cell growth at 1 x 10^-5 M; type: functional, cell-based; outline: as §2
Escherichia coli [3] = test: Effect on photodynamic inactivation in Escherichia coli pUC19 DNA assessed as photo-mediated DNA cleavage at 10 to 100 uM by ethidium bromide gel-electrophoresis analysis
SNB-19 = test: Cytotoxicity against human SNB19 cells assessed as cell growth at 1 x 10^-5 M; type: functional, cell-based; outline: as §2
KM12 = test: Cytotoxicity against human KM12 cells assessed as cell growth at 1 x 10^-5 M; type: functional, cell-based; outline: as §2
OVCAR-3 = test: Cytotoxicity against human OVCAR3 cells assessed as cell growth at 1 x 10^-5 M; type: functional, cell-based; outline: as §2
DU-145 = test: Cytotoxicity against human DU145 cells assessed as cell growth at 1 x 10^-5 M; type: functional, cell-based; outline: as §2
MDA-MB-231 = test: Cytotoxicity against human MDA-MB-231 cells assessed as cell growth at 1 x 10^-5 M; type: functional, cell-based; outline: as §2
TK-10 = test: Cytotoxicity against human TK10 cells assessed as cell growth at 1 x 10^-5 M; type: functional, cell-based; outline: as §1
MDA-MB-468 = test: Cytotoxicity against human MDA-MB-468 cells assessed as cell growth at 1 x 10^-5 M; type: functional, cell-based; outline: as §2
NCI-H322M = test: Cytotoxicity against human NCI-H322M cells assessed as cell growth at 1 x 10^-5 M; type: functional, cell-based; outline: as §2
SN12C = test: Cytotoxicity against human SN12C cells assessed as cell growth at 1 x 10^-5 M; type: functional, cell-based; outline: as §2
RXF 393 = test: Cytotoxicity against human RXF393 cells assessed as cell growth at 1 x 10^-5 M; type: functional, cell-based; outline: as §2
UACC-257 = test: Cytotoxicity against human UACC257 cells assessed as cell growth at 1 x 10^-5 M; type: functional, cell-based; outline: as §1
IGROV-1 = test: Cytotoxicity against human IGROV1 cells assessed as cell growth at 1 x 10^-5 M; type: functional, cell-based; outline: as §2

Cc1cc(O)c2c(c1)C1OC(=O)[C@H](Cc3ccc(NC(=O)COc4ccccc4)cc3)N1C1=C2C(=O)c2cccc(O[C@H]3C[C@@H](O)[C@@H](O)[C@H](C)O3)c2C1=O (stereo partly specified)
inactive: growth inhibition (GI) (T47D) | growth inhibition (GI) (OVCAR-5) | growth inhibition (GI) (SF-268) | growth inhibition (GI) (Hs-578T) | growth inhibition (GI) (NCI-H522) | growth inhibition (GI) (U-251) | growth inhibition (GI) (MDA-MB-435) | growth inhibition (GI) (CCRF-CEM) | growth inhibition (GI) (Malme-3M) | growth inhibition (GI) (NCI/ADR-RES) | growth inhibition (GI) (SF-539) | growth inhibition (GI) (K562) | growth inhibition (GI) (SF-295) | growth inhibition (GI) (CAKI-1) | growth inhibition (GI) (BT-549) | growth inhibition (GI) (HCC 2998) | growth inhibition (GI) (OVCAR-8) | Activity (Escherichia coli [1]) | growth inhibition (GI) (NCI-H23) | growth inhibition (GI) (A549) | growth inhibition (GI) (786-0) | growth inhibition (GI) (NCI-H226) | growth inhibition (GI) (SR) | growth inhibition (GI) (PC-3) | growth inhibition (GI) (UO-31) | growth inhibition (GI) (SK-MEL-2) | growth inhibition (GI) (SK-OV-3) | growth inhibition (GI) (A498) | growth inhibition (GI) (HOP-62) | growth inhibition (GI) (COLO 205) | growth inhibition (GI) (SW-620) | growth inhibition (GI) (OVCAR-4) | growth inhibition (GI) (M14) | growth inhibition (GI) (ACHN) | growth inhibition (GI) (UACC-62) | growth inhibition (GI) (SK-MEL-28) | growth inhibition (GI) (HT-29) | growth inhibition (GI) (NCI-H460) | growth inhibition (GI) (SNB-75) | Activity (Escherichia coli [2]) | growth inhibition (GI) (HCT-15) | growth inhibition (GI) (MOLT-4) | growth inhibition (GI) (HCT-116) | growth inhibition (GI) (HOP-92) | growth inhibition (GI) (MCF7) | growth inhibition (GI) (SK-MEL-5) | growth inhibition (GI) (HL-60(TB)) | growth inhibition (GI) (LOX IMVI) | Activity (Escherichia coli [3]) | growth inhibition (GI) (SNB-19) | growth inhibition (GI) (KM12) | growth inhibition (GI) (OVCAR-3) | growth inhibition (GI) (DU-145) | growth inhibition (GI) (MDA-MB-231) | growth inhibition (GI) (TK-10) | growth inhibition (GI) (MDA-MB-468) | growth inhibition (GI) (NCI-H322M) | growth inhibition (GI) (SN12C) | growth inhibition (GI) (RXF 393) | growth inhibition (GI) (UACC-257) | growth inhibition (GI) (IGROV-1)
